Test results as given in ChEMBL document CHEMBL1165950, “Design and synthesis of new potent anticancer pyrazoles with high FLT3 kinase inhibitory selectivity” (Bioorg Med Chem, 2010).

What was measured:
Format in all cases: functional
SNB-19 [1] = experiment: Cytotoxicity against human SNB19 cells assessed as cell growth at 0.001 uM after 48 hrs by sulforhodamine B assay; conditions: SNB-19, 48 h, read-out: Activity
NCI/ADR-RES [2] = experiment: Cytotoxicity against human NCI/ADR-RES cells assessed as cell growth at 1 uM after 48 hrs by sulforhodamine B assay; conditions: read-out: Activity
SK-MEL-28 = experiment: Cytotoxicity against human SK-MEL-28 cells assessed as cell growth at 10 uM; conditions: read-out: Activity
In short: (§1)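 NCI-60 screen: cells grown in RPMI 1640 with 5% FBS and 2 mM L-glutamine, plated at 5000–40,000 cells/well according to doubling time, and preincubated 24 h at 37 °C, 5% CO2. The single 10 µM dose (DMSO stock) was added, then incubated 48 h. Cells were TCA-fixed and stained with 0.4% SRB, read at 515 nm, and growth % calculated against time-zero and control plates.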

NCI-H460 = experiment: Cytotoxicity against human NCI-H460 cells assessed as cell growth at 100 nM after 48 hrs by sulforhodamine B assay; conditions: NCI-H460, 48 h, read-out: Activity
UO-31 = experiment: Cytotoxicity against human UO31 cells assessed as cell growth at 10 uM; conditions: read-out: Activity; in short: as §1
NCI-H322M = experiment: Cytotoxicity against human NCI-H322M cells assessed as cell growth at 1 uM after 48 hrs by sulforhodamine B assay; conditions: read-out: Activity
HT-29 = experiment: Cytotoxicity against human HT-29 cells assessed as cell growth at 0.01 uM after 48 hrs by sulforhodamine B assay; conditions: HT-29, 48 h, read-out: Activity
K562 = experiment: Cytotoxicity against human K562 cells assessed as cell growth at 1 uM after 48 hrs by sulforhodamine B assay; conditions: K562, 48 h, read-out: Activity
MOLT-4 = experiment: Cytotoxicity against human MOLT4 cells assessed as cell growth at 10 uM; conditions: read-out: Activity; in short: as §1
HOP-62 = experiment: Cytotoxicity against human HOP62 cells assessed as cell growth at 0.01 uM after 48 hrs by sulforhodamine B assay; conditions: HOP-62, 48 h, read-out: Activity
MDA-MB-468 = experiment: Cytotoxicity against human MDA-MB-468 cells assessed as cell growth at 10 uM after 48 hrs by sulforhodamine B assay; conditions: MDA-MB-468, 48 h, read-out: Activity
Malme-3M = experiment: Cytotoxicity against human MALME-3M cells assessed as cell growth at 10 uM after 48 hrs by sulforhodamine B assay; conditions: read-out: Activity
CAKI-1 = experiment: Cytotoxicity against human Caki1 cells assessed as cell growth at 10 uM; conditions: read-out: Activity
In short: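 Single-dose NCI-60 screen at 10 µM. Cells were grown in RPMI 1640 with 5% FBS and 2 mM L-glutamine, then treated for 48 h at 37 °C. Protein was measured by SRB staining with absorbance at 515 nm. Percentage growth was recorded, and inhibition percentage was calculated as 100 minus growth percentage.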

NCI/ADR-RES [3] = experiment: Cytotoxicity against human NCI/ADR-RES cells assessed as cell growth at 0.01 uM after 48 hrs by sulforhodamine B assay; conditions: read-out: Activity
SNB-75 = experiment: Cytotoxicity against human SNB75 cells assessed as cell growth at 0.001 uM after 48 hrs by sulforhodamine B assay; conditions: SNB-75, 48 h, read-out: Activity
SK-MEL-2 [4] = experiment: Cytotoxicity against human SK-MEL-2 cells assessed as cell growth at 10 uM; conditions: read-out: Activity; in short: as §1
MDA-MB-435 = experiment: Cytotoxicity against human MDA-MB-435 cells assessed as cell growth at 0.001 uM after 48 hrs by sulforhodamine B assay; conditions: MDA-MB-435, 48 h, read-out: Activity
IGROV-1 = experiment: Growth inhibition of human IGROV1 cells after 48 hrs by sulforhodamine B assay; conditions: IGROV-1, 48 h; for CC50: read-out: LC50 (the source's name)
In short: (§2)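 NCI 60-cell screen, five-dose mode. Cells grown in RPMI 1640 with 5% FBS and 2 mM L-glutamine and plated at 5000-40,000 cells/well according to doubling time. After 24 h preincubation, a Tz plate was TCA-fixed. Five concentrations (10-fold or 1/2 log dilutions) were applied for 48 h at 37 °C. SRB staining read at 515 nm. IC50 taken from [(Ti-Tz)/(C-Tz)]×100 = 50.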

SF-268 = experiment: Cytotoxicity against human SF268 cells assessed as cell growth at 100 nM after 48 hrs by sulforhodamine B assay; conditions: SF-268, 48 h, read-out: Activity
NCI-H23 = experiment: Cytotoxicity against human NCI-H23 cells assessed as cell growth at 1 uM after 48 hrs by sulforhodamine B assay; conditions: NCI-H23, 48 h, read-out: Activity
ACHN = experiment: Cytotoxicity against human ACHN cells assessed as cell growth at 100 nM after 48 hrs by sulforhodamine B assay; conditions: read-out: Activity
In short: (§3)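 NCI-60 five-dose screen. Cells were grown in RPMI 1640 with 5% FBS and 2 mM L-glutamine, plated at 5000–40,000 cells/well and preincubated for 24 h. Time-zero plates were TCA-fixed. DMSO-solubilized drug was added at five concentrations (10-fold or ½-log serial dilutions) for 48 h at 37 °C, 5% CO2. Cells were TCA-fixed, stained with 0.4% SRB and read at 515 nm. Percent growth used time-zero, control and test absorbances.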

CCRF-CEM = experiment: Cytotoxicity against human CCRF-CEM cells assessed as cell growth at 10 uM after 48 hrs by sulforhodamine B assay; conditions: read-out: Activity; in short: as §3
KM12 = experiment: Cytotoxicity against human KM12 cells assessed as cell growth at 0.001 uM after 48 hrs by sulforhodamine B assay; conditions: KM12, 48 h, read-out: Activity
COLO 205 = experiment: Growth inhibition of human COLO205 cells after 48 hrs by sulforhodamine B assay; conditions: COLO 205, 48 h; for CC50: read-out: LC50 (the source's name)
In short: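 NCI five-dose SRB assay in RPMI 1640 with 5% FBS and 2 mM L-glutamine. Cells were preincubated 24 h, then exposed 48 h at 37 °C to five concentrations (10-fold or half-log serial dilutions from DMSO stocks). TCA fixation, SRB staining, and absorbance at 515 nm followed. IC50 was taken where [(Ti−Tz)/(C−Tz)]×100 = 50, with Tz as time-zero cell density.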

SNB-19 [5] = experiment: Cytotoxicity against human SNB19 cells assessed as cell growth at 10 uM after 48 hrs by sulforhodamine B assay; conditions: SNB-19, 48 h, read-out: Activity
NCI/ADR-RES [6] = experiment: Cytotoxicity against human NCI/ADR-RES cells assessed as cell growth at 0.001 uM after 48 hrs by sulforhodamine B assay; conditions: read-out: Activity
OVCAR-8 = experiment: Cytotoxicity against human OVCAR8 cells assessed as cell growth at 0.001 uM after 48 hrs by sulforhodamine B assay; conditions: OVCAR-8, 48 h, read-out: Activity
SK-MEL-5 = experiment: Cytotoxicity against human SK-MEL-5 cells assessed as cell growth at 10 uM; conditions: read-out: Activity; in short: as §1
SK-MEL-2 [7] = experiment: Growth inhibition of human SK-MEL-2 cells after 48 hrs by sulforhodamine B assay; conditions: SK-MEL-2, 48 h; for CC50: read-out: LC50 (the source's name); in short: as §2

Row | SMILES | growth at 0.001 µM (SNB-19 [1]) [%] | growth at 1 µM (NCI/ADR-RES [2]) [%] | growth at 10 µM (SK-MEL-28) [%] | growth at 0.1 µM (NCI-H460) [%] | growth at 10 µM (UO-31) [%] | growth at 1 µM (NCI-H322M) [%] | growth at 0.01 µM (HT-29) [%] | growth at 1 µM (K562) [%] | growth at 10 µM (MOLT-4) [%] | growth at 0.01 µM (HOP-62) [%] | growth at 10 µM (MDA-MB-468) [%] | growth at 10 µM (Malme-3M) [%] | growth at 10 µM (CAKI-1) [%] | growth at 0.01 µM (NCI/ADR-RES [3]) [%] | growth at 0.001 µM (SNB-75) [%] | growth at 10 µM (SK-MEL-2 [4]) [%] | growth at 0.001 µM (MDA-MB-435) [%] | GI50 (IGROV-1) [µM] | TGI (IGROV-1) [µM] | CC50 (IGROV-1) [µM] | other results
1 | COc1cc(C)cc(-c2nn(CC#N)cc2-c2ccc(-c3cccc(C(C)=O)c3)nc2)c1 | 101 | -16 | 44.7 | 84 | 33.8 | 24 | 93 | 5 | 28.1 | 83 | -53 | -1 | 17.8 | 91 | 82 | 35.4 | 101 | 2.73 | 10.4 | > 100 | growth at 0.1 µM (SF-268): 91%; growth at 1 µM (NCI-H23): 17%; growth at 0.1 µM (ACHN): 93%; growth at 10 µM (CCRF-CEM): 12%; growth at 0.001 µM (KM12): 99%; GI50 (COLO 205): 1.85 µM; TGI (COLO 205): 4.13 µM; CC50 (COLO 205): 9.2 µM; growth at 10 µM (SNB-19 [5]): 19%; growth at 0.001 µM (NCI/ADR-RES [6]): 99%; growth at 0.001 µM (OVCAR-8): 91%; growth at 10 µM (SK-MEL-5): 4.86%; GI50 (SK-MEL-2 [7]): 3.73 µM; TGI (SK-MEL-2 [7]): 41.3 µM; CC50 (SK-MEL-2 [7]): > 100 µM
2 | COc1cc(C)cc(-c2nn(CC#N)cc2-c2ccnc(-c3ccc(N(C)C)cc3)c2)c1 | 102 | -5 | 32.4 | 8 | 37.9 | 52 | 105 | 4 | 16 | 99 | -63 | 5 | 13.9 | 99 | 95 | 40.8 | 103 | 0.402 | 30.1 | > 100 | growth at 0.1 µM (SF-268): 31%; growth at 1 µM (NCI-H23): 15%; growth at 0.1 µM (ACHN): 29%; growth at 10 µM (CCRF-CEM): 10%; growth at 0.001 µM (KM12): 93%; GI50 (COLO 205): 0.32 µM; TGI (COLO 205): 7.69 µM; CC50 (COLO 205): 3.91 µM; growth at 10 µM (SNB-19 [5]): 9%; growth at 0.001 µM (NCI/ADR-RES [6]): 96%; growth at 0.001 µM (OVCAR-8): 97%; growth at 10 µM (SK-MEL-5): 2.26%; GI50 (SK-MEL-2 [7]): 1.01 µM; TGI (SK-MEL-2 [7]): 45.5 µM; CC50 (SK-MEL-2 [7]): > 100 µM
